This is an account of results in ChEMBL document CHEMBL1146453, “Insecticidal sesquiterpene pyridine alkaloids from Maytenus chiapensis” (J Nat Prod, 2004).

Values after ≈ are worked out from the molar mass of the structure shown. Active and inactive are the calls of the source. The rule behind the calls is not given here.

The subject of data set [1] is Spodoptera littoralis. Description: Antifeedant activity against Spodoptera littoralis L6 larvae treated orally. It is filed as functional, organism-based. In outline:
(§1)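 Sixth-instar S. littoralis larvae reared on artificial diet at 22 ± 1 °C, >70% RH, 16:8 h L:D, dosed orally. Food consumption and biomass gain were recorded. Post-ingestive effects were tested by ANCOVA of biomass gain with food consumption as covariate.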

Data set [2] concerns Spodoptera littoralis. Nature of the data set: Antifeedant activity against Spodoptera littoralis L6 larvae assessed as nutritional consumption relative to control. On the set-up: concentration or dose not given beside the values. It counts as functional. In outline:
as §1

The test system of data set [3] is Spodoptera littoralis. Nature of the data set: Antifeedant activity against Spodoptera littoralis L6 larvae assessed as biomass gain relative to control. It counts as functional. On the set-up: concentration or dose not given beside the values. In outline:
as §1

Data set [4] in a line: Cytotoxicity against Spodoptera frugiperda Sf9 cells by MTT assay. It counts as cell-based. The following applies: read-out: LD50 (the source's name). Summed up: (§2)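 Sf9 cells (S. frugiperda pupal ovarian tissue) and CHO cells were cultured and scored for viability by an adapted MTT colorimetric assay. LD50, the dose giving 50% viability, was calculated for active compounds.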

For data set [5], the system named is Spodoptera littoralis. Nature of the data set: Antifeedant activity against Spodoptera littoralis L6 larvae. It counts as functional, organism-based. Summed up: (§3)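 Choice feeding test on sixth-instar S. littoralis larvae and apterous adult M. persicae. Larvae reared on artificial diet, aphids on bell pepper plants, both at 22 ± 1 °C, >70% RH, 16:8 h L:D. Read-out is percent feeding inhibition (larvae) or settling inhibition (aphids). Actives above 50% went to dose–response, with EC50 taken from linear regression of %FR or %SI on log dose.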

Data set [6] in a line: Cytotoxicity against CHO cells by MTT assay. It is filed as cell-based, Cricetulus griseus. The following applies: chinese hamster, read-out: LD50 (the source's name). Summed up:
as §2

Data set [7] deals with Myzus persicae. Description: Antifeedant activity against Myzus persicae. It is filed as functional, organism-based. Summed up:
as §3

In the case of `CC(=O)OC[C@]12[C@H](OC(C)=O)[C@H](OC(C)=O)[C@@H]3[C@@H](OC(C)=O)[C@@]14O[C@@]3(C)COC(=O)c1cccnc1CCC(C)C(=O)O[C@@H]([C@H](OC(C)=O)[C@@H]2OC(C)=O)[C@]4(C)O` (some centres not stated) [EUONINE], the result in data set [1] and in data set [7] was inactive. Moreover, the Activity is reported as 111% in data set [2] and 98% in data set [3]. Further, the CC50 in data set [4] was 48.4 µg/mL (≈ 60 µM); in data set [6] it was over 100 µg/mL. The compound also registered an EC50 in data set [5] of 1.8 ×10⁻⁴ ug/cm2.

For the compound `CC(=O)OC[C@]12[C@H](OC(C)=O)C(=O)[C@@H]3[C@@H](OC(C)=O)[C@@]14O[C@@]3(C)COC(=O)c1cccnc1CCC(C)(O)C(=O)O[C@@H]([C@H](OC(=O)c1ccccc1)[C@@H]2OC(C)=O)[C@]4(C)O` (some centres not stated) [ALATAMINE], the result in data set [1] and in data set [7] was inactive. For the same compound, the values for the Activity in data set [2] and in data set [3] were 117% and 118%, respectively. The CC50 in data set [4] and in data set [6] was over 100 µg/mL in each case. The EC50 in data set [5] is listed as 5.2 ×10⁻³ ug/cm2.

On to `CC(=O)OC[C@]12[C@H](OC(C)=O)[C@H](OC(C)=O)[C@@H]3[C@@H](OC(C)=O)[C@@]14O[C@@]3(C)COC(=O)c1cccnc1C(C)C(C)C(=O)O[C@@H]([C@H](O)[C@@H]2OC(C)=O)[C@]4(C)O` (some centres not stated), for which the Activity in data set [2] came to 94%; in data set [3] it was 101%. In addition, the CC50 was 57.5 µg/mL (≈ 75.3 µM) in data set [4] and over 100 µg/mL in data set [6]. The compound further displayed an EC50 in data set [5] of over 50 microg/cm2. In data set [7], the result was inactive.

As to `CC(=O)OC[C@]12[C@H](OC(C)=O)[C@H](OC(C)=O)[C@@H]3[C@@H](OC(C)=O)[C@@]14O[C@@]3(C)COC(=O)c1cccnc1C(C)C(C)C(=O)O[C@@H]([C@H](OC(C)=O)[C@@H]2OC(=O)c1ccccc1)[C@]4(C)O` (some centres not stated) [MAYTEINE], the values for the Activity in data set [2] and in data set [3] were 146% and 112%, respectively. Also, the CC50 in data set [4] and in data set [6] was over 100 µg/mL throughout. The compound further returned an EC50 in data set [5] of over 50 microg/cm2. In addition, in data set [7], the outcome was inactive.

Regarding `CC(=O)OC[C@]12[C@H](OC(C)=O)[C@H](OC(C)=O)[C@@H]3[C@@H](OC(C)=O)[C@@]14O[C@@]3(C)COC(=O)c1cccnc1CCC(C)(O)C(=O)O[C@@H]([C@H](OC(C)=O)[C@@H]2OC(C)=O)[C@]4(C)O` (some centres not stated) [ALATUSININE], the outcome in data set [1] and in data set [7] was inactive. Besides, the Activity in data set [2] amounted to 125%; in data set [3], 111%. The CC50 in data set [4] was 73.2 µg/mL (≈ 89.1 µM); in data set [6], over 100 µg/mL. Moreover, in data set [5], the EC50 was 1.6 ×10⁻⁴ ug/cm2.

On to `CC(=O)OC[C@]12[C@H](OC(C)=O)C(=O)[C@@H]3[C@@H](OC(C)=O)[C@@]14O[C@@]3(C)COC(=O)c1cccnc1CCC(C)(O)C(=O)O[C@@H]([C@H](OC(=O)c1ccccc1)[C@@H]2OC(=O)c1ccccc1)[C@]4(C)O` (some centres not stated), for which the result in data set [1] and in data set [7] was inactive. The figures for the Activity in data set [2] and in data set [3] were 92% and 93%, respectively. In addition, the CC50 in data set [4] is 78.7 µg/mL (≈ 87.2 µM); in data set [6], over 100 µg/mL. In data set [5], the EC50 came out at 6.6 ×10⁻² ug/cm2.

As for `CC(=O)OC[C@]12[C@H](OC(C)=O)[C@H](OC(C)=O)[C@@H]3[C@@H](OC(C)=O)[C@@]14O[C@@]3(C)COC(=O)c1cccnc1CCC(C)(O)C(=O)O[C@@H]([C@H](OC(=O)c1ccccc1)[C@@H]2OC(=O)c1ccccc1)[C@]4(C)O` (some centres not stated), the outcome in data set [1] and in data set [7] was inactive. In addition, the values for the Activity in data set [2] and in data set [3] were 87% and 96%, respectively. Further, the CC50 in data set [4] and in data set [6] was over 100 µg/mL each time. The same compound registered an EC50 in data set [5] of 3.9 ×10⁻² ug/cm2.

As for `CC(=O)OC[C@]12[C@H](OC(C)=O)[C@H](OC(C)=O)[C@@H]3[C@@H](OC(C)=O)[C@@]14O[C@@]3(C)COC(=O)c1cccnc1C(C)C(C)C(=O)O[C@@H]([C@H](O)[C@@H]2OC(=O)c1ccccc1)[C@]4(C)O` (some centres not stated) [EBENIFOLINE E I], the result in data set [1] and in data set [7] was inactive. The figures for the Activity in data set [2] and in data set [3] were 81% and 83%, respectively. Besides, the CC50 in data set [4] was 78.8 µg/mL (≈ 95.4 µM); in data set [6] it was over 100 µg/mL. This compound also returned an EC50 in data set [5] of 0.72 microg/cm2.

Take `CC(=O)OC[C@]12[C@H](OC(C)=O)[C@H](OC(C)=O)[C@@H]3[C@@H](OC(C)=O)[C@@]14O[C@@]3(C)COC(=O)c1cccnc1CCC(C)(O)C(=O)O[C@@H]([C@H](OC(=O)c1ccccc1)[C@@H]2OC(C)=O)[C@]4(C)O` (some centres not stated) [WILFORDINE]: the outcome in data set [1] and in data set [7] was inactive. In addition, the Activity came out at 109% in data set [2] and 93% in data set [3]. In addition, the CC50 was 86.2 µg/mL (≈ 97.6 µM) in data set [4] and over 100 µg/mL in data set [6]. Further, the EC50 in data set [5] is 2.3 ×10⁻⁴ ug/cm2.

For `CC(=O)OC[C@]12[C@H](OC(C)=O)[C@H](OC(C)=O)[C@@H]3[C@@H](OC(C)=O)[C@@]14O[C@@]3(C)COC(=O)c1cccnc1C(C)C(C)C(=O)O[C@@H]([C@H](OC(C)=O)[C@@H]2OC(C)=O)[C@]4(C)O` (some centres not stated) [EUONYMINE], the Activity is on record as 102% in data set [2] and 105% in data set [3]. Further, the CC50 in data set [4] is 49.6 µg/mL (≈ 61.6 µM); in data set [6] it was over 100 µg/mL. The compound further gave an EC50 in data set [5] of over 50 microg/cm2. The outcome in data set [7] was inactive.
